Measured values as given in PMC6605684 (The Journal of General Physiology, 2019).
“And” between values parts separate entries of the source, which are not always exact repeats. Equal entries are not always repeated.

Tests used:
G551D-CFTR [1] = target: T1, G551D-CFTR (Homo sapiens, UniProt P13569, G551D); assay: Inside-out patch-clamp of CFTR currents in transfected CHO cells; assay type: cell-based
How it was run: (§1)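 CFTR construct and GFP plasmid cotransfected into CHO cells, held at 27°C for 2–6 d. Inside-out patches at room temperature, −30 mV, NMDG-Cl solutions at pH 7.4. Channels preactivated with 25 IU PKA plus 2 mM MgATP, then test compound (max 40 µM) applied in 2 mM ATP. ATP-subtracted steady-state currents normalized to the 3 µM response in the same patch. Hill fit with base 0 and maximum 1; EC50 ± SD of fit; 3–7 patches per point.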

S364A-CFTR = S364A-CFTR (Homo sapiens, UniProt P13569, S364A); assay: as above; assay type: cell-based
How it was run: as §1

F229A-CFTR = F229A-CFTR (Homo sapiens, UniProt P13569, F229A); assay: as above; assay type: cell-based
How it was run: as §1

G551D-CFTR [2] = target: T1, G551D-CFTR; details: ref Yeh et al., 2017, cited from earlier work
T360A-CFTR = T360A-CFTR (Homo sapiens, UniProt P13569, T360A); assay: Inside-out patch-clamp of CFTR currents in transfected CHO cells; assay type: cell-based
How it was run: as §1

S1141T/G551D-CFTR = S1141T/G551D-CFTR (Homo sapiens, UniProt P13569, G551D/S1141T); assay: as above; assay type: cell-based
How it was run: as §1

F931A-CFTR = F931A-CFTR (Homo sapiens, UniProt P13569, F931A); assay: as above; assay type: cell-based
How it was run: as §1

S182A-CFTR = S182A-CFTR (Homo sapiens, UniProt P13569, S182A); assay: as above; assay type: cell-based
How it was run: as §1

Y304A-CFTR = Y304A-CFTR (Homo sapiens, UniProt P13569, Y304A); assay: Inside-out patch-clamp of CFTR currents in transfected CHO cells; assay type: cell-based
How it was run: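 Relaxation assay: PKA-preactivated channels in 2 mM ATP at −30 mV exposed to test compound through a fast three-barrel perfusion system (dead time ∼30 ms). Current decay after sudden removal of 3 µM compound fitted with a single exponential to give relaxation time constant τ.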

D924N-CFTR = D924N-CFTR (Homo sapiens, UniProt P13569, D924N); assay: Inside-out patch-clamp of CFTR currents in transfected CHO cells; assay type: cell-based
How it was run: as §1

S1141K/G551D-CFTR = S1141K/G551D-CFTR (Homo sapiens, UniProt P13569, G551D/S1141K); assay: as above; assay type: cell-based
How it was run: as §1

K190A-CFTR = K190A-CFTR (Homo sapiens, UniProt P13569, K190A); assay: as above; assay type: cell-based
How it was run: as §1

R347C-CFTR = R347C-CFTR (Homo sapiens, UniProt P13569, R347C); assay: Inside-out patch-clamp of CFTR currents in transfected CHO cells; assay type: cell-based
How it was run: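 Channels in ATP exposed to test compound at pH 7.4; percent change of mean current scored. Perfusate then switched to pH 5.5, with or without prior compound exposure at pH 7.4. Fold increase taken as peak current at pH 5.5 divided by mean current at pH 7.4.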

D924A-CFTR = D924A-CFTR (Homo sapiens, UniProt P13569, D924A); assay: Inside-out patch-clamp of CFTR currents in transfected CHO cells; assay type: cell-based
How it was run: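 No macroscopic currents were obtained, so single-channel recordings were used: less plasmid, recorded within 2 d, 4–5 MΩ pipettes, patch held at −50 mV. Channels activated with PKA plus ATP, then PKA removed in 2 mM ATP. Activity at 3 and 20 µM test compound compared with basal activity in 2 mM ATP.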

F236A-CFTR = F236A-CFTR (Homo sapiens, UniProt P13569, F236A); assay: Inside-out patch-clamp of CFTR currents in transfected CHO cells; assay type: cell-based
How it was run: as §1

D924E-CFTR = D924E-CFTR (Homo sapiens, UniProt P13569, D924E); assay: as above; assay type: cell-based
How it was run: as §1

WT zCFTR (zWT) = WT zCFTR (zWT) (Danio rerio, UniProt Q1LX78); assay: as above; assay type: cell-based, zebrafish; details: EC50 for GLPG1837, dose–response
How it was run: as §1

[3] = CHO, read-out: Efficacy (% increase) of currents by GLPG1837

Sequence of D924A-CFTR (P13569 whole entry D924A): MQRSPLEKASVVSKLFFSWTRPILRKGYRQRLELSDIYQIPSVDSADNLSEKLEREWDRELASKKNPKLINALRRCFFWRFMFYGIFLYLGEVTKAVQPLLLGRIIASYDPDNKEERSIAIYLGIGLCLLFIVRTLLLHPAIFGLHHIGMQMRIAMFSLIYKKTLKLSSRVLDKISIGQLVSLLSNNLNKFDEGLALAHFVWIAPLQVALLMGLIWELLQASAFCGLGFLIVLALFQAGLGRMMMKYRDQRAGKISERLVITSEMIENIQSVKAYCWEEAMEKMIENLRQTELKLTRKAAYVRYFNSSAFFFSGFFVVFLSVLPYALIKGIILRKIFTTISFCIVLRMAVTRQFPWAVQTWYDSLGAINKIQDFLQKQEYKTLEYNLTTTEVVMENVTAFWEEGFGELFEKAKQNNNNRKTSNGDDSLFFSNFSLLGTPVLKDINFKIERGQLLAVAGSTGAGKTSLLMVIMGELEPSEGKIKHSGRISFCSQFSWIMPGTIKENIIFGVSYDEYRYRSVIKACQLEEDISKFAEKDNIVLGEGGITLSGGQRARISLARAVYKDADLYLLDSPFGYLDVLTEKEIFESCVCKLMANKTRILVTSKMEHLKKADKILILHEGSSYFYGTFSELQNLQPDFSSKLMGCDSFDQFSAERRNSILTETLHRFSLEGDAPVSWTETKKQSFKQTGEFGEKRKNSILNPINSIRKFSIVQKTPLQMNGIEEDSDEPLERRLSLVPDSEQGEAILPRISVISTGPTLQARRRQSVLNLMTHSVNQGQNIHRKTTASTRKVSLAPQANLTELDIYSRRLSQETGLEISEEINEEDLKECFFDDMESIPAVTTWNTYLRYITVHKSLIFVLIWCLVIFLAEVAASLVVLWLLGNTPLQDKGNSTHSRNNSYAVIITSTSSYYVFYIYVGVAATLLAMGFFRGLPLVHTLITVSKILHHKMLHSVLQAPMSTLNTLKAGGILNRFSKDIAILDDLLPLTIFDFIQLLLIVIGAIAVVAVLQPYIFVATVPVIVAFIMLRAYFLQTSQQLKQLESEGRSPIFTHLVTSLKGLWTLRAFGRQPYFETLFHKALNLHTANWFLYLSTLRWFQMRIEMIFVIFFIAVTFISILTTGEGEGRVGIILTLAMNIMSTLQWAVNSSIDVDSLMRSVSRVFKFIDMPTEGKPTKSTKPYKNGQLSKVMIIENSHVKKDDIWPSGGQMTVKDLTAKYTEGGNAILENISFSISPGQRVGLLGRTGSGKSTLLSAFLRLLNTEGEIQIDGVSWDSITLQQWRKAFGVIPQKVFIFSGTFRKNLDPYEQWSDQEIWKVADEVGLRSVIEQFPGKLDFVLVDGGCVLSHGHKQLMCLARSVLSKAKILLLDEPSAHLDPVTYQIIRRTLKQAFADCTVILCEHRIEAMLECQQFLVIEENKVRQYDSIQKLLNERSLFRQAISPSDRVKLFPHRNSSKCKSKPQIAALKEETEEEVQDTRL
Sequence of T360A-CFTR (P13569 whole entry T360A): as the sequence (P13569 whole entry D924A) above, with T360A, A924D counted along it
Sequence of F229A-CFTR (P13569 whole entry F229A): as the sequence (P13569 whole entry D924A) above, with F229A, A924D counted along it
Sequence of D924N-CFTR (P13569 whole entry D924N): as the sequence (P13569 whole entry D924A) above, with A924N counted along it
Sequence of D924E-CFTR (P13569 whole entry D924E): as the sequence (P13569 whole entry D924A) above, with A924E counted along it
Sequence of F236A-CFTR (P13569 whole entry F236A): as the sequence (P13569 whole entry D924A) above, with F236A, A924D counted along it
Sequence of K190A-CFTR (P13569 whole entry K190A): as the sequence (P13569 whole entry D924A) above, with K190A, A924D counted along it
Sequence of S182A-CFTR (P13569 whole entry S182A): as the sequence (P13569 whole entry D924A) above, with S182A, A924D counted along it
T1 sequence (P13569 whole entry G551D): as the sequence (P13569 whole entry D924A) above, with G551D, A924D counted along it
Sequence of Y304A-CFTR (P13569 whole entry Y304A, the tested form may be a part): as the sequence (P13569 whole entry D924A) above, with Y304A, A924D counted along it
Sequence of R347C-CFTR (P13569 whole entry R347C): as the sequence (P13569 whole entry D924A) above, with R347C, A924D counted along it
Sequence of S1141K/G551D-CFTR (P13569 whole entry G551D/S1141K): as the sequence (P13569 whole entry D924A) above, with G551D, A924D, S1141K counted along it
Sequence of S1141T/G551D-CFTR (P13569 whole entry G551D/S1141T): as the sequence (P13569 whole entry D924A) above, with G551D, A924D, S1141T counted along it
Sequence of S364A-CFTR (P13569 whole entry S364A): as the sequence (P13569 whole entry D924A) above, with S364A, A924D counted along it
Sequence of F931A-CFTR (P13569 whole entry F931A): as the sequence (P13569 whole entry D924A) above, with A924D, F931A counted along it
Sequence of WT zCFTR (zWT) (Q1LX78 whole entry): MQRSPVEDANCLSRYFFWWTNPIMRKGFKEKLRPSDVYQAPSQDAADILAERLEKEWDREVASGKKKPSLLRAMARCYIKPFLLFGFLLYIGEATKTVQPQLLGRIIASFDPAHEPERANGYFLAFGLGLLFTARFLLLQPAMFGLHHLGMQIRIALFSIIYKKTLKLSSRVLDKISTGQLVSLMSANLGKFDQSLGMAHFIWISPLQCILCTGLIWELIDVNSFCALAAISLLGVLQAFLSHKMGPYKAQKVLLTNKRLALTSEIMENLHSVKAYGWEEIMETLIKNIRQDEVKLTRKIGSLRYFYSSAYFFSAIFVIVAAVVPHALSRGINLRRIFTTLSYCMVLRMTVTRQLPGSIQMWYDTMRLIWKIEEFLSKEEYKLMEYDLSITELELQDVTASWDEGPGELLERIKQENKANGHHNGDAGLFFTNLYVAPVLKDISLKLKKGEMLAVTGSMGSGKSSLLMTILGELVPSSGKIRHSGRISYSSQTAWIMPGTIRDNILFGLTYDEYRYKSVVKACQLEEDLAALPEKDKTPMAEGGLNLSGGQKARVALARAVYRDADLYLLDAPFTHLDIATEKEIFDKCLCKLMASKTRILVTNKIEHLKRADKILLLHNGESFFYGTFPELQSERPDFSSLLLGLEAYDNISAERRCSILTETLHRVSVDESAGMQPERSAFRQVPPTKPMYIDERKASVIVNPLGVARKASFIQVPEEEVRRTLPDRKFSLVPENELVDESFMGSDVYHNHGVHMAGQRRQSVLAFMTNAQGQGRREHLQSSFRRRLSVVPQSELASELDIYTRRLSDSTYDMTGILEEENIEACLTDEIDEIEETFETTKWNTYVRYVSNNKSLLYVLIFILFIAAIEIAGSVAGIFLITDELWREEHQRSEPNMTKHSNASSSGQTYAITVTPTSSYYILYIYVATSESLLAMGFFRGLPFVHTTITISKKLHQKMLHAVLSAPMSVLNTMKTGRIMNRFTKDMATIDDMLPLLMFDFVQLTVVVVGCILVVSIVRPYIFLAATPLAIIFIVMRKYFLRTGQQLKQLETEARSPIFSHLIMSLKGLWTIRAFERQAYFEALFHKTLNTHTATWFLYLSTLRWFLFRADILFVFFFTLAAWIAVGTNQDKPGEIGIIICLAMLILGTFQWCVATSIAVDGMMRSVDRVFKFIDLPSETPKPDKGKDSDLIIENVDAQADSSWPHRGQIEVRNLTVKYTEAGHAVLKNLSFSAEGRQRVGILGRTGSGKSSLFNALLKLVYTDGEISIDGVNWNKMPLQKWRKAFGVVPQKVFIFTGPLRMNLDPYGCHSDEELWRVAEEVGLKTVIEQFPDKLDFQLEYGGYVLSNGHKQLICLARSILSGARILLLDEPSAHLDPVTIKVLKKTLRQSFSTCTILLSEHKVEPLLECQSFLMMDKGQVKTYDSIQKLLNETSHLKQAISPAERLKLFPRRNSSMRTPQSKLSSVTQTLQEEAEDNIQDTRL

## CC1(C)Cc2c(sc(NC(=O)c3ccn[nH]3)c2C(N)=O)C(C)(C)O1 [GLPG1837, N-(3-carbamoyl-5,5,7,7-tetramethyl-5,7-dihydro-4H-thieno[2,3-c]pyran-2-yl)-lH-pyrazole-5-carboxamide]
G551D-CFTR [1]
  EC50: 2.19 ± 0.33 µM
S364A-CFTR
  EC50: 0.18 ± 0.01 µM
S364A-CFTR; [3]
  Emax: 126 ± 5%
F229A-CFTR
  EC50: 0.46 ± 0.07 µM
F229A-CFTR; [3]
  Emax: 135 ± 26%
F229A-CFTR; GLPG1837, vs WT
  ΔΔG: -0.337 kcal/mol
G551D-CFTR [2]; greater than WT-CFTR
  Maximal fold increase of currents by GLPG1837 relative to WT-CFTR: 20 fold
G551D-CFTR [2]; lower than on WT-CFTR
  Apparent affinity for GLPG1837 relative to WT-CFTR: 10 fold
T360A-CFTR
  EC50: 0.12 ± 0.01 µM
T360A-CFTR; [3]
  Emax: 120 ± 38%
T360A-CFTR; GLPG1837, vs WT
  ΔΔG: 0.459 kcal/mol
S1141T/G551D-CFTR
  EC50: 1.74 ± 0.31 µM
S1141T/G551D-CFTR; GLPG1837, vs G551D
  ΔΔG: 0.136 kcal/mol
F931A-CFTR
  EC50: 1.14 ± 0.26 µM
F931A-CFTR; [3]
  Emax: 83 ± 12%
S182A-CFTR
  EC50: 0.22 ± 0.04 µM
S182A-CFTR; [3]
  Emax: 138 ± 23%
S182A-CFTR; GLPG1837, vs WT
  ΔΔG: 0.098 kcal/mol
Y304A-CFTR
  EC50: > 3 µM
Y304A-CFTR; [3]
  Emax: > 80%
Y304A-CFTR; GLPG1837, vs WT
  ΔΔG: <-1.45 kcal/mol
Y304A-CFTR; mean, n = 5
  Relaxation time constant upon removal of GLPG1837: 3.6 ± 1.0 s and < 5 s
D924N-CFTR
  EC50: 2.29 ± 0.78 µM
D924N-CFTR; GLPG1837, vs WT
  ΔΔG: -1.29 kcal/mol
D924N-CFTR; maximal percent increase
  Efficacy (% increase) of currents by GLPG1837: 464 ± 73%
S1141K/G551D-CFTR
  EC50: 0.26 ± 0.02 µM
S1141K/G551D-CFTR; GLPG1837, vs G551D
  ΔΔG: 1.26 kcal/mol
K190A-CFTR
  EC50: 0.08 ± 0.01 µM
K190A-CFTR; [3]
  Emax: 61 ± 12%
K190A-CFTR; GLPG1837, vs WT
  ΔΔG: 0.698 kcal/mol
R347C-CFTR; pH 5.5
  Effect of GLPG1837 on currents: effectively potentiates
R347C-CFTR; pH 7.4
  Percent of inhibition of currents by GLPG1837: 16 ± 3%
D924A-CFTR
  Decrease of apparent affinity for GLPG1837 vs WT-CFTR: ≥ 10 fold
  EC50: > 3 µM
D924A-CFTR; 3 µM GLPG1837, microscopic recording
  Potentiating effect of GLPG1837: barely discerned any potentiating effects
D924A-CFTR; GLPG1837, −RTln(EC50 mutant/EC50 WT)
  ΔΔG: <-1.45 kcal/mol
F236A-CFTR
  EC50: 0.34 ± 0.14 µM
F236A-CFTR; [3]
  Emax: 81 ± 14%
F236A-CFTR; GLPG1837, vs WT
  ΔΔG: -0.16 kcal/mol
D924E-CFTR
  EC50: 0.71 ± 0.07 µM
D924E-CFTR; [3]
  Emax: 194 ± 8%
D924E-CFTR; GLPG1837, vs WT
  ΔΔG: -0.595 kcal/mol
WT zCFTR (zWT)
  EC50: 3.9 ± 1.7 µM
